Here are results for 16 compounds from ChEMBL document CHEMBL1152594, “The design and optimization of a series of 2-(pyridin-2-yl)-1H-benzimidazole compounds as allosteric glucokinase activators” (Bioorg Med Chem, 2009).

pEC50: −log10 of the molar value. Calls of active or inactive are those of the source. The calls are words filed in the database; no cut-off is given here. Some results are limits rather than exact numbers.

For data set [1], the target named is T1, Hexokinase-4 (Homo sapiens, UniProt P35557).
T1 sequence (P35557 whole entry): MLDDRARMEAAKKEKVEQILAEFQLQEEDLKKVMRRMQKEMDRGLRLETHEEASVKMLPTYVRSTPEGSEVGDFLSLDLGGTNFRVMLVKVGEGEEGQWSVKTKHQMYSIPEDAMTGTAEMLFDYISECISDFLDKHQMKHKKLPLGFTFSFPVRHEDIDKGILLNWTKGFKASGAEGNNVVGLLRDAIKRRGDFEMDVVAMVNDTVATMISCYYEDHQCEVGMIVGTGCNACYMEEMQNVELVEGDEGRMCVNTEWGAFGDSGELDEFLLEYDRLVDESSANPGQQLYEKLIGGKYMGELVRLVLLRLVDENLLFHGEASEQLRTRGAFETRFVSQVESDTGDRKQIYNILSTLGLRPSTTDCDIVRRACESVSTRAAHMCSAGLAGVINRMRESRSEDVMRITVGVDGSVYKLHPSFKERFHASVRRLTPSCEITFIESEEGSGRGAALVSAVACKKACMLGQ
As to the kind of experiment: Activation of human liver glucokinase expressed in Escherichia coli at 2.5 mM glucose concentration by glucose-6-phosphate coupled continuous spectrophotometric assay.

The subject of another data set is Mus musculus. As to the kind of experiment: Hypoglycemic efficacy in high-fat diet-induced mouse assessed as acute glucose lowering at 10 mg/kg, po. Format: functional, organism-based. On the set-up: dose 10 mg/kg. The method, boiled down:
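They received compound orally in 0.5% methylcellulose vehicle, or vehicle alone. Blood glucose was measured just before dosing and at 1, 2, 3 and 4 h after.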

The target in data set [2] is T1, Hexokinase-4. As to the kind of experiment: Activation of human liver glucokinase expressed in Escherichia coli at 10 mM glucose concentration by glucose-6-phosphate coupled continuous spectrophotometric assay.
A short description of data set [3]: Half life in Beagle dog at 0.3 mg/kg, iv and 1 mg/kg, po. As to conditions: in vivo.
Data set [4] can be described thus: Cmax in Beagle dog at 0.3 mg/kg, iv and 1 mg/kg, po. As to conditions: in vivo.
Data set [5] is described as follows: AUC in Sprague-Dawley rat at 1 mg/kg, iv and 3 mg/kg, po. Format: ADME, organism-based. As to conditions: plasma. The method, boiled down: (§1)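 Male SD rats received 1 mg/kg iv or 3 mg/kg po. Plasma AUC, Cmax, T1/2, CLp and oral bioavailability (F) were derived from these dosings.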
A short description of data set [6]: Oral bioavailability in Sprague-Dawley rat at 3 mg/kg, po. Format: ADME, organism-based. Particulars: in vivo. The method, boiled down:
as §1

Data set [7] in a line: AUC in Beagle dog at 0.3 mg/kg, iv and 1 mg/kg, po. As to conditions: plasma.
Data set [8] can be described thus: Plasma clearance in Sprague-Dawley rat at 1 mg/kg, iv and 3 mg/kg, po. Format: ADME, organism-based. The method, boiled down:
as §1

Data set [9] can be described thus: Half life in Sprague-Dawley rat at 1 mg/kg, iv and 3 mg/kg, po. Format: ADME, organism-based. As to conditions: in vivo. The method, boiled down: as §1
Data set [10] is described as follows: Oral bioavailability in Beagle dog at 1 mg/kg, po. Particulars: in vivo.
Data set [11] can be described thus: Cmax in Sprague-Dawley rat at 1 mg/kg, iv and 3 mg/kg, po. Format: ADME, organism-based. As to conditions: in vivo. The method, boiled down: as §1
The test system of data set [12] is Rattus norvegicus. As to the kind of experiment: Hypoglycemic efficacy in Wistar rat assessed as reduction in area under the glucose curve at 1 mg/kg, po by oral glucose tolerance test. Format: functional. On the set-up: scale not given: the % may be the effect or the level left. The method, boiled down:
(§2)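 In the Wistar rat OGTT, the compound was given orally. […] Groups were compared by one-way ANOVA followed by Dunnett's test, with significance at p < 0.05.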

The test system of data set [13] is Rattus norvegicus. As to the kind of experiment: Hypoglycemic efficacy in Wistar rat assessed as reduction in area under the glucose curve at 3 mg/kg, po by oral glucose tolerance test. Format: functional. On the set-up: scale not given: the % may be the effect or the level left. The method, boiled down:
as §2

Broadly, the pEC50 is the EC50 on a negative log10 scale, so that one unit is a factor of ten. As to `CCS(=O)(=O)c1ccc(Oc2cc3nc(-c4ccccn4)[nH]c3cc2CN2CCCC2=O)cc1`, the pEC50 on Hexokinase-4 [1] is 6.46; at Hexokinase-4 [2], 7.22. The outcome with Mus musculus was Active.

In the case of `CCS(=O)(=O)c1ccc(Oc2cc3[nH]c(-c4ccccn4)nc3cc2CCC(=O)N(C)C)cc1`, the pEC50 is 6.21 at Hexokinase-4 [1] and 6.92 at Hexokinase-4 [2].

With `CCS(=O)(=O)c1ccc(Oc2cc3nc(-c4ccccn4)[nH]c3cc2Cc2nnnn2C)cc1`, the values for the pEC50 on Hexokinase-4 [1] and on Hexokinase-4 [2] were 6.39 and 7.15, respectively.

Consider `CCS(=O)(=O)c1ccc(Oc2cc3nc(-c4ccccn4)[nH]c3cc2CN2CCN(C)C2=O)cc1`, for which the pEC50 on Hexokinase-4 [1] is 6.49; on Hexokinase-4 [2], 7.10.

Take `CCN(Cc1cc2nc(-c3ccccn3)[nH]c2cc1Oc1ccc(S(=O)(=O)CC)cc1)C(C)=O`: the pEC50 on Hexokinase-4 [1] is 6.30; on Hexokinase-4 [2], 6.96.

As for `CCS(=O)(=O)c1ccc(Oc2cc3nc(-c4ccccn4)[nH]c3cc2CN2C(=O)CN(C)C2=O)cc1`, the pEC50 on Hexokinase-4 [1] was 6.74; at Hexokinase-4 [2] it was 7.22.

The half-life is the time in which the quantity being followed falls by half. One may read the Cmax as the peak of the concentration-time curve. As usually defined, the AUC is concentration integrated over time. Broadly, the bioavailability is dose-corrected exposure relative to a reference, in per cent. Consider `CCS(=O)(=O)c1ccc(Oc2cc3nc(-c4ccccn4)[nH]c3cc2CN2C(=O)CCC2=O)cc1`, for which the pEC50 at Hexokinase-4 [1] was 6.80; on Hexokinase-4 [2], 7.40. Also, the half-life in data set [3] is 384 min; in [9] it was 36 min. The Cmax in [4] and in [11] was 400 nM throughout. For the same compound, the AUC in data set [5] was 0.5 µM·h; in data set [7], 4 µM·h. The bioavailability was 16% in data set [6] and 41% in data set [10]. The clearance in data set [8] was 32 mL/min/kg. In addition, the result in the data set on Mus musculus was Active. The Activity is 19% in the data set with Rattus norvegicus [12] and 27% with Rattus norvegicus [13].

As to `CCS(=O)(=O)c1ccc(Oc2cc3nc(-c4ccccn4)[nH]c3cc2CN2CCNC2=O)cc1`, the pEC50 on Hexokinase-4 [1] and on Hexokinase-4 [2] was below 5.30 in each case.

As to `CCS(=O)(=O)c1ccc(Oc2cc3nc(-c4ccccn4)[nH]c3cc2Cn2ccnc2)cc1`, the pEC50 on Hexokinase-4 [1] was 6.37; on Hexokinase-4 [2] it was 6.92.

As to `CCS(=O)(=O)c1ccc(Oc2cc3nc(-c4ccccn4)[nH]c3cc2CN2CCCC2)cc1`, the negative-log EC50 (pEC50) on Hexokinase-4 [1] and on Hexokinase-4 [2] was below 5.30 throughout.

With `CCS(=O)(=O)c1ccc(Oc2cc3nc(-c4ccccn4)[nH]c3cc2CN2CCCS2(=O)=O)cc1`, the pEC50 on Hexokinase-4 [1] is 6.34; at Hexokinase-4 [2] it was 7.05.

In the case of `CCS(=O)(=O)c1ccc(Oc2cc3nc(-c4ccccn4)[nH]c3cc2CN2CCOC2=O)cc1`, the negative-log EC50 (pEC50) at Hexokinase-4 [1] was 6.60; on Hexokinase-4 [2] it was 7.22. In the data set with Mus musculus, the outcome was inactive.

Consider `CCS(=O)(=O)c1ccc(Oc2cc3nc(-c4ccccn4)[nH]c3cc2CN2CCOCC2=O)cc1`, for which the pEC50 is 6.55 at Hexokinase-4 [1] and 7.00 on Hexokinase-4 [2].

Regarding `CCS(=O)(=O)c1ccc(Oc2cc3nc(-c4ccccn4)[nH]c3cc2CNC(C)=O)cc1`, the figures for the pEC50 at Hexokinase-4 [1] and on Hexokinase-4 [2] were 5.85 and 6.66, respectively.

Regarding `CCS(=O)(=O)c1ccc(Oc2cc3nc(-c4ccccn4)[nH]c3cc2CN(C)C(C)=O)cc1`, the pEC50 at Hexokinase-4 [1] is 6.52; at Hexokinase-4 [2], 7.15. Further, in the data set with Mus musculus, the outcome was Active.

Take `CCS(=O)(=O)c1ccc(Oc2cc3nc(-c4ccccn4)[nH]c3cc2CN2C(=O)COC2=O)cc1`: the pEC50 at Hexokinase-4 [1] was 7.05; at Hexokinase-4 [2] it was 7.70. Besides, the result in the data set with Mus musculus was inactive.
